From PubChem
An excerpt weighted towards active compounds, which were near 2.3% of everything screened.
E coli WT exp = growth inhibitors of wild-type E. coli, primary screen, strain BW25113, expanded library, OD600 | OD600 absorbance | growth inhibition, % at 100 µM | 98,000 tested, 0.15% active | AID 710, 2007;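 active means growth inhibition above about 50% at one test dose, limit read from the data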;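 further: growth measured after 20 h incubation at 37 °C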
CD11b adhes inh = inhibitors of CD11b/CD18 adhesion to fibrinogen, primary screen, K562 cells, luminescence; Integrin beta-2 (Homo sapiens) + Integrin alpha-M (Homo sapiens), P05107+P11215; ATPlite luminescence; Mn2+ added to activate the integrin; inhibition, % at 10 µM; 93,000 tested, 0.54% active; AID 1497, 2009;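 active means primary inhibition of 50% or more at 10 µM, then 40% or more on retest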
Pyk2 oligo antag = antagonists of Pyk2 self-association, primary screen, Q293 cells, FERM NanoBiT luminescence, HTS | 99,000 tested, 0.83% active | hits give low values | z-score (the deposit names both 25 µM and 10 µM) | AID 1347419, 2020;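 active means Z-score of -3 or lower, scaled per plate to the spread of control and sample wells; inactive means z-score above -3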;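 further: negative z-score means lost luminescence so less FERM oligomerization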
Target sequence (Q14289 whole entry, looked up): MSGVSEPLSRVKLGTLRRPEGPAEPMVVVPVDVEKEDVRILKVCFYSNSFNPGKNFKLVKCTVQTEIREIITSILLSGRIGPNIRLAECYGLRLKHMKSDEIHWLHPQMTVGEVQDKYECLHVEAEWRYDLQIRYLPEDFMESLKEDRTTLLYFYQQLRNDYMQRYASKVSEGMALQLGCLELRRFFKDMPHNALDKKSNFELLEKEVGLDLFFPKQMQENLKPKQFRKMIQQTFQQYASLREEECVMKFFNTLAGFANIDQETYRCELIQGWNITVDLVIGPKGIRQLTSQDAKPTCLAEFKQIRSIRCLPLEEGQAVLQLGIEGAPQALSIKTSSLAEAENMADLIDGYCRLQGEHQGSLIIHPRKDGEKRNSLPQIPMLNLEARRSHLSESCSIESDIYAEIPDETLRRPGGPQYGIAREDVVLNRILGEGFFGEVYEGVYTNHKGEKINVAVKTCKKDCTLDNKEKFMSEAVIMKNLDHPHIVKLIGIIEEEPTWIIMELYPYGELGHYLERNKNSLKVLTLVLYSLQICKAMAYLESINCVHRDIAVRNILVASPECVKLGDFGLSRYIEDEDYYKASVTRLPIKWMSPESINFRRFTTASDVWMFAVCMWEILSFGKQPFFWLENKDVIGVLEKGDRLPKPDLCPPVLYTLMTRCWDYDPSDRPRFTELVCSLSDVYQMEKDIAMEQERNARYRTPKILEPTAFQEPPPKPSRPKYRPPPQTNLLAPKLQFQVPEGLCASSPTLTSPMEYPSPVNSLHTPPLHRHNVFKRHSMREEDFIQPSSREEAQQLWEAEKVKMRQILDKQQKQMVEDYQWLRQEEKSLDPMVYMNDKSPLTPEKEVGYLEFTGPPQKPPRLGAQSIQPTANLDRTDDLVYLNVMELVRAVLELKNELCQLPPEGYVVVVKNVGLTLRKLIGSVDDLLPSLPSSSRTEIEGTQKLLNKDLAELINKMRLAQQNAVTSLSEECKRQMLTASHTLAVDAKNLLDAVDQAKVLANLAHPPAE
Mac1 fbg enh = enhancers of CD11b/CD18 adhesion to fibrinogen, primary screen, K562 cells, luminescence | activation, % at 10 µM | Integrin beta-2 (Homo sapiens) + Integrin alpha-M (Homo sapiens), P05107+P11215 | 93,000 tested, 0.07% active | ATPlite luminescence;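 active means 10 µM primary screen giving 50% or more activity, confirmed by 40% or more on retest at that dose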
tolC growth inh = growth inhibitors of E. coli tolC mutant, primary screen, strain BW25113 ΔtolC::kan, 384-well. OD615. growth inhibition, % at 10 µM (by protocol). 65,000 tested, 2.2% active. AID 573, 2007;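 active means growth inhibition at or above a cutoff equal to the mean over every tested compound plus 3 SD, cut at about 60% in these data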;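 further: growth measured after 20 h incubation at 37 °C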
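Signal: optical density read at 615 nm; Assay system: E. coli ΔtolC::kan strain BW25113; Times: 20 h incubation with compound, 37 °C; Dosing: 10 µM final, single dose.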
Each line names hits and unclear results; the compound was inactive in the other large screens.

O=C(CSc1nnc(Cc2cccs2)n1Cc1ccco1)Nc1cc(Cl)cc(Cl)c1	tolC growth inh 91
Cc1cc(NC(=O)COC(=O)C(Nc2ccc(C(F)(F)F)cc2Cl)C(C)C)no1 (stereo unspecified)	tolC growth inh 91 (no result: CD11b adhes inh, Mac1 fbg enh)
CCN(CC)C(=O)NC1CC(=O)N(c2ccc(OC)cc2)C1 (stereo unspecified)	none (no result: E coli WT exp, Pyk2 oligo antag, tolC growth inh)
O=C1C2C3C=CC(C3)C2C(=O)N1/N=C/c1cn(Cc2ccccc2)c2ccccc12 (stereo unspecified)	none (no result: CD11b adhes inh, Mac1 fbg enh, tolC growth inh)
CCCCNC(=O)c1sc(=S)n2c1[nH]c(=O)c1ccccc12	CD11b adhes inh 97, tolC growth inh 100
Cc1cccc(-c2cc(C(=O)NCc3ccccn3)c3ccccc3n2)c1	none (no result: E coli WT exp, Pyk2 oligo antag, tolC growth inh)
Cc1ccc2[nH]c3c(N4CCN(Cc5ccc6c(c5)OCO6)CC4)ncnc3c2c1	CD11b adhes inh 91 (no result: Pyk2 oligo antag)
O=C(c1ccc(COc2ccc(Cl)cc2)o1)N1CCN(Cc2ccc3c(c2)OCO3)CC1	tolC growth inh 96
Clc1ncc(CN2CCN(Cc3ccccc3)CC2)s1	none (no result: tolC growth inh)
COc1ccc(C(c2nnnn2C2CCCCC2)N2CCN(c3ccc(OC)cc3)CC2)cc1 (stereo unspecified)	none
Cc1ccc(NC(=O)CN(C)S(=O)(=O)c2cccc3nsnc23)cc1C	none
CCOC(=O)C1CCCN(C(=O)c2cn(CC)c3ccc(S(=O)(=O)N4CCCC4)cc3c2=O)C1 (stereo unspecified)	none
COc1ccccc1-c1nnc(Sc2nc([N+](=O)[O-])nn2C)o1	none (no result: tolC growth inh)
COC(=O)c1ccc(Cl)c(NC(=O)NC23CC4CC(CC(C4)C2)C3)c1	Pyk2 oligo antag -3.6 (no result: tolC growth inh)
COc1ccc(C(c2nnnn2Cc2ccccc2)N2CCN(c3nc4ccccc4s3)CC2)cc1OC (stereo unspecified)	Pyk2 oligo antag -3.8 (no result: E coli WT exp, CD11b adhes inh, Mac1 fbg enh, tolC growth inh)
N#Cc1c(NC(=O)CSc2ncccn2)oc(-c2ccccc2)c1-c1ccccc1	none (no result: E coli WT exp, CD11b adhes inh, Mac1 fbg enh, tolC growth inh)
O=C1C2C3C=CC(C3)C2C(=O)N1/N=C/c1cc(Br)cc([N+](=O)[O-])c1O (stereo unspecified)	CD11b adhes inh 57 (no result: tolC growth inh)
Cc1ccc(-c2csc3ncn(-n4c(C)ccc4C)c(=O)c23)o1	tolC growth inh 67
Cc1nc2ccc(Nc3nc4cc(S(=O)(=O)N5CCOCC5)ccc4o3)cc2s1	none
Cc1sc2ncn(-n3c(C)ccc3C)c(=O)c2c1C	none
COc1ccc(/C=N/Nc2nncc3ccccc23)cc1	CD11b adhes inh 95 (no result: E coli WT exp, Pyk2 oligo antag, tolC growth inh)
O=C(Nc1cccc(Cl)c1)N(CCN1CCOCC1)Cc1ccccc1F	none (no result: tolC growth inh)
COc1ccc(NC(C)=O)cc1NC(C)C(=O)Nc1cccc2ccccc12 (stereo unspecified)	none (no result: tolC growth inh)
CC1CCCC(C)N1C(=O)CN1C(=O)C(C)(C)Oc2ccc(C(=O)NC3CCCCC3)cc21 (stereo unspecified)	tolC growth inh 84
CCOC(=O)c1c(C)[nH]c(C)c1C(=O)COC(=O)/C=C/c1cccc(F)c1	none (no result: E coli WT exp, Pyk2 oligo antag, tolC growth inh)
O=C(CSc1nnc(-c2c[nH]c3ccccc23)o1)N(Cc1ccccc1)c1ccc(F)cc1	Pyk2 oligo antag -3.3 (no result: CD11b adhes inh, Mac1 fbg enh)
O=C(Nc1nccs1)c1cc2c(s1)CCCCC2	CD11b adhes inh 72 (no result: tolC growth inh)
CCOc1ccccc1-c1nn2c(Cc3ccccc3)nnc2s1	tolC growth inh 99
Cc1c(C(=O)Nc2ccc(-c3nnc4n3CCCCC4)cc2)oc2ccc(Br)cc12	none (no result: E coli WT exp, CD11b adhes inh, Mac1 fbg enh, tolC growth inh)
CCC(CC)NC(=O)COC(=O)c1cccc(C)c1O	none (no result: tolC growth inh)
COc1cc2[nH]c3c(N4CCN(c5ccc(Cl)cc5)CC4)ncnc3c2cc1OC	Pyk2 oligo antag -3.2
CCc1nnc(NC(=O)CSc2nnc(-c3cc4ccccc4cc3O)n2CC)s1	Pyk2 oligo antag -3
C=C(C)COc1ccc(-c2[nH]ncc2Oc2ccccc2OCC)c(O)c1	tolC growth inh 100
CC(OC(=O)c1nsc(Cl)c1Cl)C(=O)NCc1ccco1 (stereo unspecified)	none
C=C(c1ccc(O)cc1)c1ccc(O)cc1	Pyk2 oligo antag -4.6
Cc1cc(=O)[nH]c(-n2nc(C)c(Oc3ccccc3O)c2C)n1	none
COc1ccccc1NC(=O)COc1ccc(CO)cc1Cl	none
Cc1nc2c(Br)cc(Br)cc2cc1O	CD11b adhes inh 90 (no result: tolC growth inh)
CCC(Sc1nnc(-c2ccc(C)c(Cl)c2)n1CC)C(=O)Nc1nccs1 (stereo unspecified)	CD11b adhes inh 55.6, tolC growth inh 81.0
CCOc1ccc2[nH]c3c(N4CCN(c5ccccn5)CC4)ncnc3c2c1	tolC growth inh 66
Cn1c2ccc(F)cc2c2ncn(Cc3ccco3)c(=O)c21	none (no result: tolC growth inh)
O=C(Nc1ccccc1N1CCN(C(=O)c2ccc(Cl)cc2)CC1)c1ccc2c(c1)OCO2	Pyk2 oligo antag -3.17
CCn1c(SCC(=O)Nc2nccs2)nnc1-c1ccc(S(=O)(=O)N2CCCCCC2)cc1	none (no result: tolC growth inh)
COc1ccc(OC)c(C(c2nnnn2C2CCCC2)N2CCN(c3ccccc3)CC2)c1 (stereo unspecified)	Pyk2 oligo antag -3.5
CCCCNC(=O)c1sc(=S)n(-c2ccccc2OC)c1N	none (no result: tolC growth inh)
CC(C(=O)Nc1ccc(F)c(F)c1F)N(C)CC(=O)Nc1ccccc1Br (stereo unspecified)	none (no result: E coli WT exp, Pyk2 oligo antag, tolC growth inh)
O=C(Nc1cccc(Cl)c1)Nc1nccs1	E coli WT exp 77, tolC growth inh 69
CCCOc1ccc(C(=O)O/N=C(\CC)c2ccc(C)cc2)cc1	none (no result: E coli WT exp, Pyk2 oligo antag, tolC growth inh)
FC(F)Sc1ccc(NC(=S)NC2CCCCC2)cc1	none (no result: tolC growth inh)
CCCSc1nsc(NC(=O)C(c2ccccc2)c2ccccc2)n1	CD11b adhes inh 98, Pyk2 oligo antag -3.1 (no result: tolC growth inh)
O=C(Nc1nnc(C2CC2)o1)c1ccc(S(=O)(=O)N2CCCc3ccccc32)cc1	tolC growth inh 100.0 (no result: Pyk2 oligo antag)
O=C(Oc1cc2oc(=O)c3c(c2cc1Cl)CCCC3)c1cccs1	CD11b adhes inh 53.0 (no result: E coli WT exp, Pyk2 oligo antag, tolC growth inh)
Cc1nn(-c2cc(N3CCCCC3)ccc2[N+](=O)[O-])c(=O)c2ccccc12	Pyk2 oligo antag -3.8 (no result: E coli WT exp, CD11b adhes inh, Mac1 fbg enh, tolC growth inh)
Cc1oc2c(CN3CCOCC3)c(O)ccc2c(=O)c1-c1ccc(Br)cc1	tolC growth inh 99 (no result: CD11b adhes inh, Mac1 fbg enh)
CCn1cc(C(=O)NCc2cccc(F)c2)c(=O)c2cc(F)c(N3CCN(C(=O)c4ccco4)CC3)cc21	E coli WT exp 91.0 (no result: tolC growth inh)
Cc1c(S(=O)(=O)N2CCN(C(c3ccccc3)c3ccccc3)CC2)c(=O)n(C)c(=O)n1C	none (no result: Pyk2 oligo antag, tolC growth inh)
CCOc1cc(C(=S)N2CCCC2)ccc1OCC(=O)Nc1c(C)cc(C)cc1C	none (no result: E coli WT exp, CD11b adhes inh, Mac1 fbg enh, tolC growth inh)
COc1ccc(CCNc2nc(-c3cccnc3)cs2)cc1OC	none (no result: CD11b adhes inh, Mac1 fbg enh, tolC growth inh)
